Test results reported in ChEMBL document CHEMBL4665711, “Synthesis of (Z)-3-(arylamino)-1-(3-phenylimidazo[1,5-a]pyridin-1-yl)prop-2-en-1-ones as potential cytotoxic agents” (Bioorg Med Chem Lett, 2020).
Calls of active or inactive are those of the source. The calls are words filed in the database; no cut-off is given here.

How the values were obtained:
[1] = test system: HCT-116; test: Induction of apoptosis in human HCT-116 cells assessed as increase in late apoptotic cells incubated for 48 hrs by annexin-V and propidium iodide staining based flow cytometry analysis; format: functional, cell-based; conditions: dose microM 0.5-2.5, time 48.0 hrs
[2] = test system: HCT-116; test: Induction of apoptosis in human HCT-116 cells assessed as necrotic cells at 2.5 uM incubated for 48 hrs by annexin-V and propidium iodide staining based flow cytometry analysis (reference value: 0.36 %); format: functional
[3] = test system: HCT-116; test: Induction of apoptosis in human HCT-116 cells assessed as necrotic cells at 1 uM incubated for 48 hrs by annexin-V and propidium iodide staining based flow cytometry analysis (reference value: 0.36 %); format: functional
[4] = test system: HCT-116; test: Induction of apoptosis in human HCT-116 cells assessed as late apoptotic cells at 0.5 uM incubated for 48 hrs by annexin-V and propidium iodide staining based flow cytometry analysis (reference value: 1.48 %); format: functional
[5] = test system: HCT-116; test: Induction of apoptosis in human HCT-116 cells assessed as early apoptotic cells at 2.5 uM incubated for 48 hrs by annexin-V and propidium iodide staining based flow cytometry analysis (reference value: 1.87 %); format: functional
[6] = test system: HCT-116; test: Induction of apoptosis in human HCT-116 cells assessed as early apoptotic cells at 1 uM incubated for 48 hrs by annexin-V and propidium iodide staining based flow cytometry analysis (reference value: 1.87 %); format: functional
[7] = test system: HCT-116; test: Induction of apoptosis in human HCT-116 cells assessed as viable cells at 0.5 uM incubated for 48 hrs by annexin-V and propidium iodide staining based flow cytometry analysis (reference value: 96.29 %); format: functional; conditions: read-out: Activity
[8] = test system: HCT-116; test: Induction of mitochondrial membrane potential loss in human HCT-116 cells assessed as cells with depolarized mitochondria by measuring increase in J-monomer green fluorescence intensity at 0.5 uM incubated for 48 hrs by JC1 staining based flow cytometry analysis (reference value: 12.53 %); format: functional
[9] = test system: HCT-116; test: Induction of mitochondrial membrane potential loss in human HCT-116 cells assessed as cells with hyperpolarized mitochondria by measuring decrease in J-aggregates red fluorescence intensity at 0.5 uM incubated for 48 hrs by JC1 staining based flow cytometry analysis (reference value: 86.42 %); format: functional; set-up: scale not given: the % may be the effect or the level left
[10] = test system: HCT-116; test: Induction of mitochondrial membrane potential loss in human HCT-116 cells assessed as cells with hyperpolarized mitochondria by measuring decrease in J-aggregates red fluorescence intensity at 1 uM incubated for 48 hrs by JC1 staining based flow cytometry analysis (reference value: 86.42 %); format: functional; set-up: scale not given: the % may be the effect or the level left
[11] = test system: HCT-116; test: Induction of ROS production in human HCT-116 cells incubated for 24 hrs by DCFDA staining based fluorescence microscopic analysis; format: functional, cell-based; conditions: dose microM 0.5-2.5, time 24.0 hrs
How it was run: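 For intracellular ROS, HCT-116 cells were incubated at 0.5, 1 and 2.5 µM for 24 h and stained with DCFDA. Cells were imaged by fluorescence microscopy, and DCF fluorescence was quantified at 480/535 nm excitation/emission in arbitrary units against control.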

[12] = test system: HCT-116; test: Induction of apoptosis in human HCT-116 cells assessed as loose cell structure at 0.5 to 2.5 uM incubated for 48 hrs by DAPI staining based fluorescence microscopic analysis; format: functional; conditions: dose microM 0.5-2.5, time 48.0 hrs
How it was run: (§1)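 Nuclear morphology was imaged by fluorescence microscopy using a DAPI filter at 200×; untreated cells served as control.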

[13] = test system: HCT-116; test: Induction of apoptosis in human HCT-116 cells assessed as increase in DNA breakdown incubated for 24 hrs by acridine orange staining based microscopic analysis; format: functional, cell-based; conditions: dose microM 0.5-2.5, time 24.0 hrs
How it was run: (§2)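 HCT-116 cells were incubated at 0.5, 1.0 and 2.5 µM for 24 h and stained with acridine orange. Green fluorescence (excitation 480-490 nm), chromatin distribution and blebbing were inspected microscopically at 200× against untreated controls.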

[14] = test system: HCT-116; test: Induction of apoptosis in human HCT-116 cells assessed as reduction in green fluorescence intensity at 0.5 to 2.5 uM incubated for 24 hrs by acridine orange staining based microscopic analysis; format: functional, cell-based; conditions: dose microM 0.5-2.5, time 24.0 hrs; how it was run: as §2
[15] = test system: HCT-116; test: Induction of apoptosis in human HCT-116 cells assessed as membrane blebbing at 0.5 to 2.5 uM incubated for 24 hrs by acridine orange staining based microscopic analysis; format: functional, cell-based; conditions: dose microM 0.5-2.5, time 24.0 hrs; how it was run: as §2
[16] = test system: HCT-116; test: Induction of apoptosis in human HCT-116 cells assessed as irregular distribution of chromatin at 0.5 to 2.5 uM incubated for 24 hrs by acridine orange staining based microscopic analysis; format: functional, cell-based; conditions: dose microM 0.5-2.5, time 24.0 hrs; how it was run: as §2
[17] = test system: HCT-116; test: Cytotoxicity against human HCT-116 cells assessed as reduction in cell viability at 0.5 to 2.5 uM incubated for 48 hrs by phase contrast microscopy; format: functional, cell-based; conditions: dose microM 0.5-2.5, time 48.0 hrs
[18] = test system: HCT-116; test: Inhibition of colony formation in human HCT-116 cells incubated for 10 days by crystal violet staining based assay; format: functional, cell-based; conditions: dose microM 0.25-1, time 10.0 day
How it was run: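 HCT-116 cells exposed in medium to 0.25, 0.5 and 1 μM over 10 days to allow colonies to form. Colonies visualised by crystal violet staining and counted relative to untreated control cells.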

[19] = test system: HCT-116; test: Induction of cell cycle arrest in human HCT-116 cells assessed as G0/G1 phase incubated for 48 hrs by propidium iodide based flow cytometry analysis; format: functional; conditions: dose microM 0.5-2.5, time 48.0 hrs
[20] = test system: HCT-116; test: Induction of cell cycle arrest in human HCT-116 cells assessed as G2/M phase at 2.5 uM incubated for 48 hrs by propidium iodide based flow cytometry analysis (reference value: 15.3 %); format: functional
[21] = test system: HCT-116; test: Induction of cell cycle arrest in human HCT-116 cells assessed as S phase at 2.5 uM incubated for 48 hrs by propidium iodide based flow cytometry analysis (reference value: 7.8 %); format: functional
[22] = test system: HCT-116; test: Induction of cell cycle arrest in human HCT-116 cells assessed as S phase at 0.5 uM incubated for 48 hrs by propidium iodide based flow cytometry analysis (reference value: 7.8 %); format: functional
[23] = test system: HCT-116; test: Induction of cell cycle arrest in human HCT-116 cells assessed as G0/G1 phase at 2.5 uM incubated for 48 hrs by propidium iodide based flow cytometry analysis (reference value: 28.2 %); format: functional
[24] = test system: HCT-116; test: Induction of cell cycle arrest in human HCT-116 cells assessed as sub-G1 phase at 2.5 uM incubated for 48 hrs by propidium iodide based flow cytometry analysis (reference value: 2.1 %); format: functional
[25] = test system: HCT-116; test: Induction of cell cycle arrest in human HCT-116 cells assessed as sub-G1 phase at 0.5 uM incubated for 48 hrs by propidium iodide based flow cytometry analysis (reference value: 2.1 %); format: functional
[26] = test system: MDA-MB-231; test: Cytotoxicity against human MDA-MB-231 cells assessed as reduction in cell viability incubated for 48 hrs by MTT assay; format: functional, cell-based; conditions: MDA-MB-231, 48 h
How it was run: (§3)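 Cancer cell lines were exposed to drug for 48 h, and the 50% inhibitory concentration was determined. Values are averages of three individual experiments. A549, HCT-116, BT-474 and MDA-MB-231 are human lines; B16F10 is a murine melanoma line.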

[27] = test system: BT-474; test: Cytotoxicity against human BT-474 cells assessed as reduction in cell viability incubated for 48 hrs by MTT assay; format: functional, cell-based; conditions: BT-474, 48 h; how it was run: as §3
[28] = test system: A549; test: Cytotoxicity against human A549 cells assessed as reduction in cell viability incubated for 48 hrs by MTT assay; format: functional, cell-based; conditions: A549, 48 h; how it was run: as §3
[29] = test system: HCT-116; test: Induction of apoptosis in human HCT-116 cells assessed as condensed DNA at 0.5 to 2.5 uM incubated for 48 hrs by DAPI staining based fluorescence microscopic analysis; format: functional, cell-based; conditions: dose microM 0.5-2.5, time 48.0 hrs; how it was run: as §1

O=C(/C=C\Nc1ccc(Cl)cc1)c1nc(-c2ccc(F)cc2)n2ccccc12
Activity [1]: Dose-dependent effect | Activity [2]: 13.3% | Activity [3]: 3.49% | Activity [4]: 5.7% | Activity [5]: 2.29% | Activity [6]: 3.78% | viability at 0.5 µM [7]: 87.5% | Activity [8]: 13.5% | Activity [9]: 85.48% | Activity [10]: 78.07% | Activity [11]: Dose-dependent effect | Activity [12]: Active | Activity [13]: Dose-dependent effect | Activity [14]: Active | Activity [15]: Active | Activity [16]: Active | Activity [17]: Active | inhibition [18]: Dose-dependent effect | Activity [19]: Dose-dependent effect | Activity [20]: 15.6% | Activity [21]: 8.5% | Activity [22]: 7% | Activity [23]: 41.9% | Activity [24]: 1.6% | Activity [25]: 1.2% | IC50 [26]: 4.25 µM | IC50 [27]: 7.03 µM | IC50 [28]: 5.09 µM | Activity [29]: Active
